Published values of several laboratories.
Each line is one published result; the experiments were not run side by side.
Target: Muscle, skeletal receptor tyrosine-protein kinase (MUSK, Homo sapiens, UniProt O15146)
Residues used in one study (O15146 24-869): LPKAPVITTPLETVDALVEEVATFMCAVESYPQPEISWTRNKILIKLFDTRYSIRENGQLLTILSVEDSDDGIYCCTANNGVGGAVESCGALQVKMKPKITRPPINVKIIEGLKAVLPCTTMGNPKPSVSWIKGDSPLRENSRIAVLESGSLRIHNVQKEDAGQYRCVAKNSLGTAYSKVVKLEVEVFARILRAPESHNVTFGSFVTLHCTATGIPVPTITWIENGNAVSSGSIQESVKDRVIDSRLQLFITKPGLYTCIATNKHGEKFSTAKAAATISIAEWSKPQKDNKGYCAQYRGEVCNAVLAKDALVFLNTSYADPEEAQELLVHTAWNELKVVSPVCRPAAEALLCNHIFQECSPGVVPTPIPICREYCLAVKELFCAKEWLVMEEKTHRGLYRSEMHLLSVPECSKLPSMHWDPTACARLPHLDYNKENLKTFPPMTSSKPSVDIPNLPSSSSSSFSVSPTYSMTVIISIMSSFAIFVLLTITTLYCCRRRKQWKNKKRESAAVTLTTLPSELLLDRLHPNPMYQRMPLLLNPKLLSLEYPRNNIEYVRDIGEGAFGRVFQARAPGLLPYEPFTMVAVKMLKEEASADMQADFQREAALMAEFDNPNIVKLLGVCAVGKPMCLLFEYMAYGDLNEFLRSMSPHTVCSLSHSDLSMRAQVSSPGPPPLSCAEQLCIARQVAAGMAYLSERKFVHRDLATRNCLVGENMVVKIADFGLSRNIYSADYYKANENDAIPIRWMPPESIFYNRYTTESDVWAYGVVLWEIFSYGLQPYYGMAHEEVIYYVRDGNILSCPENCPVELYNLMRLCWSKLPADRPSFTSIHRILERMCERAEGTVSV

`CC(C)(O)[C@H]1CC[C@H](Nc2ccc3ncc(-c4cccc(C(F)(F)F)c4)n3n2)CC1` gave a remaining activity of 23.7% (enzyme activity, inhibitor; 1 µM).
`O=C1NC(=O)c2cc(Nc3ccc(F)cc3)c(Nc3ccc(F)cc3)cc21` has a remaining signal of 90.2% (cell-free assay; 0.5 µM).
`c1ccc(N2CCN(Cc3nc4ccccc4[nH]3)CC2)nc1` gave a remaining binding of 100% (binding, competition with immobilised ligand; 1 µM).
The inhibition of `Cc1ccc(Nc2nccc(N(C)c3ccc4c(C)n(C)nc4c3)n2)cc1S(N)(=O)=O` is reported as 75% (enzyme activity, inhibitor; 0.3 µM).
The remaining binding of `CC(=O)Nc1c(C(C)=O)c(=O)n(C)c2nc(-c3ccc(Cl)cc3Cl)c(-c3ccc(Cl)cc3)cc12` is reported as 100% (cell-free assay, competition with immobilised ligand; 1 µM).
The inhibition of `CNC(=O)c1cc(Oc2ccc(NC(=O)Nc3ccc(Cl)c(C(F)(F)F)c3)cc2)ccn1` is reported as 77% (enzyme activity, inhibitor; 0.3 µM).
The inhibition of `CCCS(=O)(=O)Nc1ccc(F)c(C(=O)c2c[nH]c3ncc(-c4ccc(Cl)cc4)cc23)c1F` is reported as < 10% (enzyme activity, inhibitor; 1 µM).
`O=C(Nc1cnn(-c2csc(C(=O)NC3COC3)c2)c1)Nc1c(F)cccc1Cl` gave a remaining activity of 86.8% (enzyme activity, inhibitor; 5 µM).
`COc1cc(Cl)c(C(=O)N[C@@H](CN[C@H]2CC[C@@H](N)CC2)Cc2ccc(C#N)cc2)cc1-c1ccc(CN[C@H](C)c2ccc(C)cc2)o1` gave a remaining activity of 84% (enzyme activity, inhibitor; 1 µM).
With `Cc1cc(NC(=O)c2cccc3cc(-c4cccc5[nH]nc(N)c45)ccc23)ccc1F` the activity vs control was 99% (enzyme activity, inhibitor; 0.1 µM).
`COc1cc(C)c(Sc2cnc(NC(=O)c3ccc(N4CCN(CCCCCCCNC(=O)COc5cccc6c5C(=O)N(C5CCC(=O)NC5=O)C6=O)CC4)cc3)s2)cc1C(=O)N1CCN(C(C)=O)CC1` (stereo not drawn) gave an inhibition of > 90% (cell-free assay; 1 µM).
`CCN(CC)CCNC(=O)c1c(C)[nH]c(/C=C2\C(=O)Nc3ccc(F)cc32)c1C` has an inhibition of 90% (enzyme activity, inhibitor; 10 µM).
`C[C@@H]1CN(c2cc(-c3nn(C)c4ccc(OC5(C)CC5)cc34)ncn2)C[C@H](C)O1` gave a remaining binding of 92% (cell-free assay, competition with immobilised ligand; 1 µM).
`CC(C)(C)c1nc(-c2cccc(NS(=O)(=O)c3c(F)cccc3F)c2F)c(-c2ccnc(N)n2)s1` has a remaining activity of 113% (enzyme activity, inhibitor, radiometric; 1 µM).
`O=C(Nc1cccnn1)N1CC(C/C=C/c2cncc(Oc3ccc(C(F)(F)F)cn3)n2)C1` has a remaining binding of 97% (cell-free assay, competition with immobilised ligand; 1 µM).
`COc1cc2ncnc(Nc3ccc(Oc4ccccc4)cc3C)c2cc1OC` gave an inhibition of 4% (enzyme activity, inhibitor; 1 µM).
The remaining binding of `CN(C)C(=O)Cn1cc(-c2nc(C3(c4ccc(-c5cnc(N)nc5)cc4)CC3)no2)cn1` is reported as 100% (cell-free assay, competition with immobilised ligand; 1 µM).
`CCCOc1ccc(OC)c(F)c1C(=O)c1ccc(C(=O)N[C@@H]2CNC[C@H]2NC(=O)c2ccc3[nH]ncc3c2)cc1` gave a remaining activity of 13% (enzyme activity, inhibitor; 0.75 µM).
The remaining binding of `CCC(=N\O)/C(C)=C/c1ccc(F)cc1` is reported as 90% (cell-free assay, competition with immobilised ligand; 1 µM).
`CNC(=O)c1cc2c(Oc3ccc(NC(=O)C4(C(=O)Nc5ccc(F)cc5)CC4)cc3)ccnc2cc1OC` gave an inhibition of 70% (enzyme activity, inhibitor, radiometric; 1 µM).
The remaining binding of `CS(=O)(=O)NCC[C@H](NC(=O)c1cncc2c1cnn2-c1ccc(F)cc1)c1ccnc(S(C)(=O)=O)c1` is reported as 100% (cell-free assay, competition with immobilised ligand; 1 µM).
The inhibition of `CN1CC(Oc2cnc(C#N)cc2-c2ccn3nc(NC(=O)C4CC4)cc3c2)C1` is reported as 6% (enzyme activity, inhibitor; 1 µM).
`COc1cc2c(N3CCN(C(=O)Nc4ccc(OC(C)C)cc4)CC3)ncnc2cc1OCCCN1CCCCC1` has a remaining signal of 99.6% (cell-free assay; 0.5 µM).
`O=C(NC[C@@H]1[C@H]2CN(C(=O)OCc3cc(C(F)(F)F)cc(C(F)(F)F)c3)C[C@@H]12)c1ccc2[nH]nnc2c1` gave a remaining binding of 77% (cell-free assay, competition with immobilised ligand; 1 µM).
